The record followed here is ChEMBL document CHEMBL1144286, “Parallel synthesis of pteridine derivatives as potent inhibitors for hepatitis C virus NS5B RNA-dependent RNA polymerase” (Bioorg Med Chem Lett, 2005).

A value given as a limit tells only on which side of the number the result lay.

The target of the assay is RNA-directed RNA polymerase (Hepacivirus hominis, UniProt O39930). In words: Inhibitory concentration against RNA dependent RNA polymerase Nonstructural protein 5B of hepatitis C virus. The procedure, abridged:
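Run per an earlier published HCV NS5B RdRp procedure. Compounds were dissolved in DMSO and then transferred into assay buffer. Each was tested in duplicate, and IC50 was taken as the concentration giving 50% inhibition of polymerase activity.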

Chain of RNA-directed RNA polymerase (O39930 whole entry): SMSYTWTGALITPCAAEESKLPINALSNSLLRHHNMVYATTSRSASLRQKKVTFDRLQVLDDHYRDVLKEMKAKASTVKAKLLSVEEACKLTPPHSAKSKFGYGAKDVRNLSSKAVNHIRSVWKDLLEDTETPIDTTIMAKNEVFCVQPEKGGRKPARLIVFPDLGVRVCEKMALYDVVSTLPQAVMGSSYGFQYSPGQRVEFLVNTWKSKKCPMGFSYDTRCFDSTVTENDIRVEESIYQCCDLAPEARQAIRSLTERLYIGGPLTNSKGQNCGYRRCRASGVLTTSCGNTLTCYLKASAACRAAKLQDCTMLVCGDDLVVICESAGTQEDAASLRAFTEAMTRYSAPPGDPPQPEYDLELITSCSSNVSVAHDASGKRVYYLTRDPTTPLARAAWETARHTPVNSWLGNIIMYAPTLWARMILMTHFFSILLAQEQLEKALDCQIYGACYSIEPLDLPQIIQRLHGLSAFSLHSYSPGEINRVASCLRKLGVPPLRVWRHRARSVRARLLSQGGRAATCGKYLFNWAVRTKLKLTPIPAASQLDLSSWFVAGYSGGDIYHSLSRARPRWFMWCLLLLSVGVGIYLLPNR

One may read the IC50 as the point on the concentration scale where inhibition reaches its midpoint. In turn, `COc1cccc(-c2nc3ncnc(O)c3nc2-c2cccc(OC)c2)c1` came in with an IC50 greater than 100 µM. Molecule `CCCCOCCCNc1ncnc2nc(-c3ccc(F)cc3)c(-c3ccc(F)cc3)nc12` registered an IC50 of 73 µM. In other words, the double-digit micromolar range. Molecule `Fc1ccc(-c2nc3ncnc(N4CCCCC4)c3nc2-c2ccc(F)cc2)cc1` displayed an IC50 of 68 µM.

On to `CC1CCC(Nc2ncnc3nc(-c4ccc(F)cc4)c(-c4ccc(F)cc4)nc23)CC1` (configuration not stated), for which the IC50 worked out at 1.3 µM. For `COc1ccccc1CCNc1ncnc2nc(-c3ccc(F)cc3)c(-c3ccc(F)cc3)nc12` the value was 80 µM; for `CCCC(C)Nc1ncnc2nc(-c3ccc(F)cc3)c(-c3ccc(F)cc3)nc12` (configuration not stated), 1.5 µM; for `CCCCCCNc1ncnc2nc(-c3ccccc3)c(-c3ccccc3)nc12`, greater than 100 µM.

On to `Oc1ncnc2nc(-c3ccccc3)c(-c3ccccc3)nc12`, for which the IC50 was 15 µM. Then `Fc1ccc(CCNc2ncnc3nc(-c4ccccc4)c(-c4ccccc4)nc23)cc1`, with greater than 100 µM; and `c1ccc(-c2nc3ncnc(NC4CCCCCC4)c3nc2-c2ccccc2)cc1`, with 29 µM. For `Cc1ccc(-c2nc3ncnc(O)c3nc2-c2ccc(C)cc2)cc1` the value was greater than 100 µM; for `O=c1[nH]cnc2nc3c4ccccc4c4ccccc4c3nc12`, greater than 100 µM; for `c1ccc(-c2nc3ncnc(N4CCCCC4)c3nc2-c2ccccc2)cc1`, greater than 100 µM.

`CCCC(C)Nc1ncnc2nc(-c3ccccc3)c(-c3ccccc3)nc12` (configuration not stated) displayed an IC50 of 6 µM. Then `Fc1ccc(-c2nc3ncnc(NC4CCCCCC4)c3nc2-c2ccc(F)cc2)cc1`, with 3.2 µM; and `Fc1ccc(-c2nc3ncnc(NCc4ccco4)c3nc2-c2ccc(F)cc2)cc1`, with 2.9 µM.

On to `Oc1ncnc2nc(-c3ccccn3)c(-c3ccccn3)nc12`, for which the IC50 was greater than 100 µM.

In the case of `CCNc1ncnc2nc(-c3ccc(F)cc3)c(-c3ccc(F)cc3)nc12`, the midpoint of inhibition, the IC50, lay at 2.9 µM. Then `COC(=O)C1CCCN1c1ncnc2nc(-c3ccc(F)cc3)c(-c3ccc(F)cc3)nc12` (configuration not stated), with 51 µM; and `O=c1[nH]cnc2nc3c(nc12)C1CCCCC31` (configuration not stated), with greater than 100 µM. In turn, `O=c1[nH]cnc2nc(-c3ccccc3)c(-c3ccc([N+](=O)[O-])cc3)nc12` showed an IC50 of 23 µM.

The molecule `CN(C)c1ncnc2nc(-c3ccc(F)cc3)c(-c3ccc(F)cc3)nc12` returned a half-inhibitory concentration (IC50) of 21 µM.

The molecule `Fc1ccc(CCNc2ncnc3nc(-c4ccc(F)cc4)c(-c4ccc(F)cc4)nc23)cc1` yielded a 50% inhibitory concentration (IC50) of 26 µM.

Regarding `Cc1ccc(CNc2ncnc3nc(-c4ccc(F)cc4)c(-c4ccc(F)cc4)nc23)cc1`, the IC50 is 9.6 µM. Take `Cc1ccc(CNc2ncnc3nc(-c4ccccc4)c(-c4ccccc4)nc23)cc1`: the IC50 is greater than 100 µM. The molecule `CCNc1ncnc2nc(-c3ccccc3)c(-c3ccccc3)nc12` showed an IC50 of 16 µM. The molecule `O=c1[nH]cnc2nc(-c3ccc(Br)cc3)c(-c3ccc(Br)cc3)nc12` had an IC50 of 30 µM. `Fc1ccc(-c2nc3ncnc(NC4CCC4)c3nc2-c2ccc(F)cc2)cc1` displayed an IC50 of 2.1 µM. This IC50 is about 14-fold lower than that of the molecule before. For the molecule `CCCCCCNc1ncnc2nc(-c3ccc(F)cc3)c(-c3ccc(F)cc3)nc12`, the IC50 was greater than 100 µM. Molecule `O=c1[nH]cnc2nc(-c3ccccc3Cl)c(-c3ccccc3Cl)nc12` gave an IC50 greater than 100 µM.

Molecule `CCCCC(CC)CNc1ncnc2nc(-c3ccc(F)cc3)c(-c3ccc(F)cc3)nc12` (configuration not stated) returned a half-inhibitory concentration (IC50) of 10 µM. Then `Oc1ncnc2nc(-c3ccc(F)cc3)c(-c3ccc(F)cc3)nc12`, with 0.5 µM; and `COc1ccc(-c2nc3ncnc(O)c3nc2-c2ccc(OC)cc2)cc1`, with greater than 100 µM; and `Fc1ccc(-c2nc3ncnc(NCCc4ccccc4)c3nc2-c2ccc(F)cc2)cc1`, with 13 µM.

`O=[N+]([O-])c1ccc(-c2nc3ncnc(O)c3nc2-c2ccccc2)cc1`: the IC50 came out at 30 µM.

Take `Oc1ncnc2nc(-c3ccco3)c(-c3ccco3)nc12`: the IC50 worked out at 58 µM. This IC50 is about 1.9-fold higher than that of the molecule before. Turning to `CCCCOCCCNc1ncnc2nc(-c3ccccc3)c(-c3ccccc3)nc12`, the IC50 is 87 µM.
